In brackets after ≈: the same amount, converted by molar mass. Activity calls are given as the source filed them. No cut-off for these calls is given here.
How the values were obtained:
[1] = tested on: Micrococcus luteus; assay: Antibacterial activity against Micrococcus luteus ATCC 10240 after 24 hrs by agar well diffusion method; format: functional; details: ATCC 10240, 24 h
How it was run: (§1)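 MIC by agar well diffusion with serial dilutions. Strains grown in LB at 37 °C for 24 h. 0.75 ml broth culture mixed into 75 ml nutrient agar and poured; 8 mm wells cut, filled with test sample in DMSO. Plates incubated 37 °C for 24 h. DMSO served as negative control, roxithromycin and cefixime as positive controls.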

[2] = tested on: Escherichia coli; assay: Antibacterial activity against Escherichia coli ATCC 15224 at 1 mg/ml after 24 hrs by agar well diffusion method; format: functional; details: for zone of inhibition at 1000 µg/mL: ATCC 15224, 24 h, read-out: DIZ
How it was run: (§2)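 Agar well diffusion. Strains grown in LB at 37 °C for 24 h; 0.75 ml broth culture seeded into 75 ml nutrient agar. 8 mm wells received 100 µl of sample at 1 mg/ml in DMSO. Incubated 37 °C for 24 h; inhibition zone diameter measured in mm. DMSO negative control; roxithromycin and cefixime (1 mg/ml) positive controls.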

[3] = tested on: Nucleic Acid; assay: Binding affinity to chicken blood dsDNA assessed as shift in Ep/mv at 1 x 10 '-3 M at pH 7.4 by cyclic voltammetry; format: nucleic-acid assay; details: Gallus gallus
How it was run: (§3)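 Cyclic voltammetry at glassy carbon electrode vs SCE. Compound 1 mM in acetate pH 4.7 or phosphate pH 7.4 buffer at 37 °C, argon-purged 10–15 min. Scanned −1 to +1.5 V at 100 mV/s before and after chicken blood DNA (10–50 µM final). Peak current decrease and Ep shift recorded; Kb derived from current decrease.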

[4] = tested on: Staphylococcus aureus; assay: Antibacterial activity against Staphylococcus aureus ATCC 6538 at 1 mg/ml after 24 hrs by agar well diffusion method; format: functional; details: for zone of inhibition at 1000 µg/mL: ATCC 6538, 24 h, read-out: DIZ; how it was run: as §2
[5] = tested on: Nucleic Acid; assay: Binding affinity to chicken blood dsDNA assessed as hyperchromic effect at 1.1 x 10 '-4 M at pH 7.4 by UV-spectroscopy; format: nucleic-acid assay; details: Gallus gallus
How it was run: (§4)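 Chicken blood DNA (A260/A280 >1.8) quantified at 260 nm (ε 6600). Compound held at 1.1 × 10^-4 M; DNA titrated 10–50 µM in acetate pH 4.7 or phosphate pH 7.4 buffer at 37 °C; UV absorbance recorded. Kb taken as intercept/slope of A0/(A−A0) vs 1/[DNA] (Benesi–Hildebrand); ΔG = −RTlnKb.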

[6] = tested on: Klebsiella aerogenes; assay: Antibacterial activity against Enterobacter aerogenes ATCC 13048 after 24 hrs by agar well diffusion method; format: functional; details: ATCC 13048, 24 h; how it was run: as §1
[7] = tested on: Nucleic Acid; assay: Antioxidant activity against OH-radical-induced oxidative Escherichia coli pBR322 damage at 10 to 100 ug/ml incubated for 1 hr in dark by agarose gel electrophoresis; format: nucleic-acid assay
How it was run: (§5)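 pBR322 plasmid diluted in 50 mM phosphate buffer. 15 µl reactions held diluted plasmid, test compound (1000, 100 or 10 µg/ml), 2 mM FeSO4 and 30% H2O2. Incubated 37 °C for 1 h in dark. Controls: plasmid plus FeSO4/H2O2, and untreated plasmid. Run on 1% agarose in TBE, ethidium bromide stained; supercoiled band intensity compared with control.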

[8] = tested on: Bordetella bronchiseptica; assay: Antibacterial activity against Bordetella bronchiseptica ATCC 10580 at 1 mg/ml after 24 hrs by agar well diffusion method; format: functional; details: for zone of inhibition at 1000 µg/mL: ATCC 10580, 24 h, read-out: DIZ; how it was run: as §2
[9] = tested on: Staphylococcus aureus; assay: Antibacterial activity against Staphylococcus aureus ATCC 6538 after 24 hrs by agar well diffusion method; format: functional; details: ATCC 6538, 24 h; how it was run: as §1
[10] = tested on: Micrococcus luteus; assay: Antibacterial activity against Micrococcus luteus ATCC 10240 at 1 mg/ml after 24 hrs by agar well diffusion method; format: functional; details: for zone of inhibition at 1000 µg/mL: ATCC 10240, 24 h, read-out: DIZ; how it was run: as §2
[11] = tested on: Nucleic Acid; assay: Binding affinity to chicken blood dsDNA assessed as shift in Ep/mv at 1 x 10 '-3 M at pH 4.7 by cyclic voltammetry; format: nucleic-acid assay; details: Gallus gallus; how it was run: as §3
[12] = tested on: Nucleic Acid; assay: Binding affinity to chicken blood dsDNA assessed as decrease in current at 1 x 10 '-3 M at pH 7.4 by cyclic voltammetry; format: nucleic-acid assay; set-up: scale not given: the % may be the effect or the level left; details: Gallus gallus; how it was run: as §3
[13] = tested on: Nucleic Acid; assay: Binding affinity to chicken blood dsDNA assessed as hyperchromic effect at 1.1 x 10 '-4 M at pH 4.7 by UV-spectroscopy; format: nucleic-acid assay; details: Gallus gallus; how it was run: as §4
[14] = tested on: Nucleic Acid; assay: Binding affinity to chicken blood dsDNA at pH 7.4 by cyclic voltammetry; format: nucleic-acid assay; details: Gallus gallus; how it was run: as §3
[15] = tested on: Escherichia coli; assay: Antibacterial activity against Escherichia coli ATCC 15224 after 24 hrs by agar well diffusion method; format: functional; details: ATCC 15224, 24 h; how it was run: as §1
[16] = tested on: Nucleic Acid; assay: Enhancement of OH-radical-induced oxidative Escherichia coli pBR322 damage at 1000 ug/ml incubated for 1 hr in dark by agarose gel electrophoresis; format: nucleic-acid assay; how it was run: as §5
[17] = tested on: Nucleic Acid; assay: Binding affinity to chicken blood dsDNA assessed as decrease in current at 1 x 10 '-3 M at pH 4.7 by cyclic voltammetry; format: nucleic-acid assay; set-up: scale not given: the % may be the effect or the level left; details: Gallus gallus; how it was run: as §3
[18] = tested on: Klebsiella aerogenes; assay: Antibacterial activity against Enterobacter aerogenes ATCC 13048 at 1 mg/ml after 24 hrs by agar well diffusion method; format: functional; details: for zone of inhibition at 1000 µg/mL: ATCC 13048, 24 h, read-out: DIZ; how it was run: as §2
[19] = tested on: Salmonella typhi; assay: Antibacterial activity against Salmonella typhi ATCC 6539 at 1 mg/ml after 24 hrs by agar well diffusion method; format: functional, Salmonella enterica subsp. enterica serovar Typhi; details: for zone of inhibition at 1000 µg/mL: Salmonella enterica, ATCC 6539, 24 h, read-out: DIZ; for diameter of the inhibition zone (DIZ): Salmonella enterica subsp. enterica serovar Typhi
How it was run: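 Agar well diffusion. S. typhi ATCC 6539 grown in LB at 37 °C for 24 h, 0.75 ml broth culture seeded into 75 ml nutrient agar. 8 mm wells received 100 µl of sample at 1 mg/ml in DMSO. Plates incubated 37 °C for 24 h and inhibition zone diameter measured in mm. DMSO as negative control; roxithromycin and cefixime (1 mg/ml) as positive controls.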

[20] = tested on: Nucleic Acid; assay: Binding affinity to chicken blood dsDNA at pH 7.4 by UV-spectroscopy; format: nucleic-acid assay; details: Gallus gallus; how it was run: as §4
[21] = tested on: Nucleic Acid; assay: Binding affinity to chicken blood dsDNA at pH 4.7 by UV-spectroscopy; format: nucleic-acid assay; details: Gallus gallus; how it was run: as §4
[22] = tested on: Salmonella typhi; assay: Antibacterial activity against Salmonella typhi ATCC 6539 after 24 hrs by agar well diffusion method; format: functional, Salmonella enterica subsp. enterica serovar Typhi; details: Salmonella enterica, ATCC 6539, 24 h
[23] = tested on: Bordetella bronchiseptica; assay: Antibacterial activity against Bordetella bronchiseptica ATCC 10580 after 24 hrs by agar well diffusion method; format: functional; details: ATCC 10580, 24 h; how it was run: as §1
[24] = tested on: Artemia; assay: Cytotoxicity against brine shrimps after 24 hr; format: functional; details: read-out: LD50 (the source's name)
How it was run: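 Brine shrimp lethality. Artemia salina hatched 48 h at room temperature in aerated artificial sea water (sea salt 38 g/l). Ten active nauplii per vial in 5 ml sea water with compound at 10, 100 and 1000 µg/ml final. Survivors counted after 24 h, run in triplicate. LD50 derived by Finney analysis.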

[25] = tested on: Nucleic Acid; assay: Binding affinity to chicken blood dsDNA at pH 4.7 by cyclic voltammetry; format: nucleic-acid assay; details: Gallus gallus; how it was run: as §3
[26] = tested on: Nucleic Acid; assay: Antioxidant activity against OH-radical-induced oxidative Escherichia coli pBR322 damage at 10 to 1000 ug/ml incubated for 1 hr in dark by agarose gel electrophoresis; format: nucleic-acid assay; how it was run: as §5
[27] = tested on: Nucleic Acid; assay: Antioxidant activity against OH-radical-induced oxidative Escherichia coli pBR322 damage at 100 to 1000 ug/ml incubated for 1 hr in dark by agarose gel electrophoresis; format: nucleic-acid assay; how it was run: as §5
[28] = tested on: Nucleic Acid; assay: Antioxidant activity against OH-radical-induced oxidative Escherichia coli pBR322 damage at 10 ug/ml incubated for 1 hr in dark by agarose gel electrophoresis; format: nucleic-acid assay; how it was run: as §5

| SMILES | zone of inhibition at 1000 µg/mL [2] [mm] | Activity [3] | zone of inhibition at 1000 µg/mL [4] [mm] | Activity [5] | zone of inhibition at 1000 µg/mL [8] [mm] | zone of inhibition at 1000 µg/mL [10] [mm] | Activity [11] | Activity [12] [%] | Activity [13] | Kb [14] [×10⁴ /M] | Activity [17] [%] | zone of inhibition at 1000 µg/mL [18] [mm] | zone of inhibition at 1000 µg/mL [19] [mm] | Kb [20] [×10⁴ /M] | Kb [21] [×10⁴ /M] | LC50 [24] [µg/mL] | Kb [25] [×10⁴ /M] | diameter of the inhibition zone (DIZ) [2] | diameter of the inhibition zone (DIZ) [4] | diameter of the inhibition zone (DIZ) [8] | further results |
| --- | --- | --- | --- | --- | --- | --- | --- | --- | --- | --- | --- | --- | --- | --- | --- | --- | --- | --- | --- | --- | --- |
| NNC(=O)c1ccc(O)cc1O | 25.1 | 37 | 13.4 | Active | 18.2 | 18.2 | 20 | 26.1 | Active | 1.31 | 29.2 | 15.3 | 24.6 | 1.24 | 2.02 | 419 (≈ 2490 µM) | 3.13 |  |  |  | MIC [1]: 800 µg/mL (≈ 4760 µM); MIC [6]: 800 µg/mL (≈ 4760 µM); Activity [7]: Active; MIC [9]: 200 µg/mL (≈ 1190 µM); MIC [15]: 100 µg/mL (≈ 595 µM); Activity [16]: Toxic; MIC [22]: 100 µg/mL (≈ 595 µM); MIC [23]: 800 µg/mL (≈ 4760 µM) |
| C=CC1=C(C(=O)O)N2C(=O)[C@@H](NC(=O)/C(=N\OCC(=O)O)c3csc(N)n3)[C@H]2SC1 [CEFIXIME] | 40.5 |  | 39.1 |  | 38.5 | 38.7 |  |  |  |  |  | 16.1 | 34.3 |  |  |  |  |  |  |  |  |
| NNC(=O)c1ccncc1 [ISONIAZID] |  | 8 |  | Active |  |  | 51 | 77.1 | Active | 1.6 | 50.8 |  |  | 1.42 | 1.6 | 1070 (≈ 7840 µM) | 2.03 | inactive | inactive | inactive | Activity [26]: Active; diameter of the inhibition zone (DIZ) [10]: inactive; diameter of the inhibition zone (DIZ) [18]: inactive; diameter of the inhibition zone (DIZ) [19]: inactive |
| NNC(=O)c1cnccn1 [PYRAZINE CARBOXYLIC ACID HYDRAZIDE] |  | 51 |  | Active |  |  | 44 | 33.3 | Active | 1.21 | 75 |  |  | 1.1 | 1.6 | 313 (≈ 2260 µM) | 1.7 | inactive | inactive | inactive | Activity [27]: Active; diameter of the inhibition zone (DIZ) [10]: inactive; diameter of the inhibition zone (DIZ) [18]: inactive; diameter of the inhibition zone (DIZ) [19]: inactive; Activity [28]: inactive |
| CC[C@H]1OC(=O)[C@H](C)[C@@H](O[C@H]2C[C@@](C)(OC)[C@@H](O)[C@H](C)O2)[C@H](C)[C@@H](O[C@@H]2O[C@H](C)C[C@H](N(C)C)[C@H]2O)[C@](C)(O)C[C@@H](C)/C(=N\OCOCCOC)[C@H](C)[C@@H](O)[C@]1(C)O [ROXITHROMYCIN] | 18.1 |  | 32 |  | 18.2 | 30.2 |  |  |  |  |  | 31.2 | 27.9 |  |  |  |  |  |  |  |  |

From ChEMBL document CHEMBL1938314, “Electrochemical and spectroscopic investigations of isoniazide and its analogs with ds.DNA at physiological pH: evaluation of biological activities” (Eur J Med Chem, 2012)
